From ChEMBL document CHEMBL2440012, “Design, synthesis and anticonvulsant properties of new N-Mannich bases derived from 3-phenylpyrrolidine-2,5-diones” (Bioorg Med Chem, 2013)
The source made the active and inactive calls. The rule behind the calls is not given here.

Experiments:
[1] = Neurotoxicity in ip dosed albino CF1 mouse by rotorod test; assay type: toxicity, organism-based; conditions: in vivo
Mus musculus [2] = test: Protection index, ratio of TD50 for neurotoxicity in ip dosed albino CF1 mouse by rotorod test to ED50 for anticonvulsant activity in ip dosed albino CF1 mouse by 6 Hz psychomotor seizure test; assay type: functional
Mus musculus [3] = test: Neurotoxicity in ip dosed albino CF1 mouse assessed as time to peak effect by rotorod test; assay type: toxicity, organism-based; conditions: in vivo
Mus musculus [4] = test: Anticonvulsant activity against 6 Hz psychomotor seizure in ip dosed albino CF1 mouse by minimal clonic seizure test; assay type: functional
Mus musculus [5] = test: Anticonvulsant activity against 6 Hz psychomotor seizure in ip dosed albino CF1 mouse assessed as time to peak effect by minimal clonic seizure test; assay type: functional
Mus musculus [6] = test: Anticonvulsant activity in albino CF1 mouse assessed as assessed as protection against 6 Hz psychomotor seizure at 75 mg/kg, ip after 4 hrs by minimal clonic seizure test; assay type: functional; conditions: route intraperitoneal
Summary of the method: (§1)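 Male CF-1 mice, groups of four, dosed ip in 0.5% methylcellulose/water suspension, then challenged by 6-Hz corneal stimulation at 32 mA (0.2 ms pulses, 3 s, constant current) at 0.25, 0.5, 1, 2 or 4 h; count of mice out of four protected from stunned posture/clonic seizure.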

Mus musculus [7] = test: Anticonvulsant activity in albino CF1 mouse assessed as assessed as protection against 6 Hz psychomotor seizure at 75 mg/kg, ip after 2 hrs by minimal clonic seizure test; assay type: functional; conditions: route intraperitoneal; summary of the method: as §1
Mus musculus [8] = test: Anticonvulsant activity in albino CF1 mouse assessed as assessed as protection against 6 Hz psychomotor seizure at 75 mg/kg, ip after 1 hr by minimal clonic seizure test; assay type: functional; conditions: route intraperitoneal; summary of the method: as §1
Mus musculus [9] = test: Anticonvulsant activity in albino CF1 mouse assessed as assessed as protection against 6 Hz psychomotor seizure at 75 mg/kg, ip after 0.5 hr by minimal clonic seizure test; assay type: functional; conditions: route intraperitoneal; summary of the method: as §1
Mus musculus [10] = test: Anticonvulsant activity in albino CF1 mouse assessed as assessed as protection against 6 Hz psychomotor seizure at 75 mg/kg, ip after 0.25 hr by minimal clonic seizure test; assay type: functional; conditions: route intraperitoneal; summary of the method: as §1
Rattus norvegicus [11] = test: Neurotoxicity in po dosed albino Sprague-Dawley rat assessed as time to peak effect by rotorod test; assay type: toxicity, organism-based; conditions: in vivo
Rattus norvegicus [12] = test: Anticonvulsant activity against […] subcutaneous pentylenetetrazole-induced convulsion in po dosed albino Sprague-Dawley rat assessed as time to peak effect; assay type: functional
Rattus norvegicus [13] = test: Anticonvulsant activity against maximal electroshock-induced seizures in po dosed albino Sprague-Dawley rat assessed as time to peak effect; assay type: functional
Rattus norvegicus [14] = test: Protection index, ratio of TD50 for neurotoxicity in po dosed albino Sprague-Dawley rat by rotorod test to ED50 for anticonvulsant activity in po dosed albino Sprague-Dawley rat by scPTZ test; assay type: functional
Summary of the method: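 Male Sprague-Dawley rats, compound suspended in 0.5% methylcellulose/water and given orally; tested at the time of peak effect. scPTZ: 70 mg/kg pentylenetetrazole sc; the end-point is clonic seizures lasting at least 5 s. Rotarod: motor impairment is failure to keep balance for 1 min in each of three trials. Groups of at least eight rats received several doses until at least three points fell within 10–90% effect. ED50, TD50 and 95% confidence intervals were derived by regression; PI = TD50/ED50.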

Rattus norvegicus [15] = test: Protection index, ratio of TD50 for neurotoxicity in po dosed albino Sprague-Dawley rat by rotorod test to ED50 for anticonvulsant activity in po dosed albino Sprague-Dawley rat by MES test; assay type: functional
[16] = Neurotoxicity in po dosed albino Sprague-Dawley rat assessed as minimum motor impairment by rotorod test; assay type: toxicity, organism-based; conditions: in vivo
Rattus norvegicus [17] = test: Anticonvulsant activity in po dosed albino Sprague-Dawley rat assessed as protection against subcutaneous pentylenetetrazole-induced convulsion; assay type: functional
Rattus norvegicus [18] = test: Anticonvulsant activity in albino Sprague-Dawley rat assessed as protection against maximal electroshock-induced seizures at 30 mg/kg, po measured after 4 hrs; assay type: functional
Summary of the method: (§2)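 Male Sprague-Dawley rats, four per group, dosed p.o. at 30 mg/kg in 0.5% methylcellulose/water suspension; MES test at 0.25, 0.5, 1, 2 and 4 h, motor impairment examined in parallel; number of rats out of four protected.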

Rattus norvegicus [19] = test: Anticonvulsant activity in albino Sprague-Dawley rat assessed as protection against maximal electroshock-induced seizures at 30 mg/kg, po measured after 2 hrs; assay type: functional; summary of the method: as §2
Rattus norvegicus [20] = test: Anticonvulsant activity in po dosed albino Sprague-Dawley rat assessed as protection against maximal electroshock-induced seizures; assay type: functional
Rattus norvegicus [21] = test: Anticonvulsant activity in albino Sprague-Dawley rat assessed as protection against maximal electroshock-induced seizures at 30 mg/kg, po measured after 1 hr; assay type: functional; summary of the method: as §2
Rattus norvegicus [22] = test: Anticonvulsant activity in albino Sprague-Dawley rat assessed as protection against maximal electroshock-induced seizures at 30 mg/kg, po measured after 0.5 hr; assay type: functional; summary of the method: as §2
Rattus norvegicus [23] = test: Anticonvulsant activity in albino Sprague-Dawley rat assessed as protection against maximal electroshock-induced seizures at 30 mg/kg, po measured after 0.25 hr; assay type: functional; summary of the method: as §2
Mus musculus [24] = test: Toxicity in albino CF1 mouse assessed as myoclonic jerks at 300 mg/kg, ip measured after 0.5 hr by rotorod test; assay type: organism-based; set-up: dose 300 mg/kg, route intraperitoneal; conditions: in vivo
Mus musculus [25] = test: Neurotoxicity in albino CF1 mouse assessed as minimum motor impairment at 300 mg/kg, ip measured after 4 hrs by rotorod test; assay type: toxicity, organism-based; set-up: dose 300 mg/kg, route intraperitoneal; conditions: in vivo
Summary of the method: (§3)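 Male CF-1 mice given ip suspension in 0.5% methylcellulose/water at 30, 100 and 300 mg/kg; MES, scPTZ (pentylenetetrazole 85 mg/kg sc, CD97 dose for clonic seizures ≥5 s) and rotarod (inability to hold balance 1 min in each of three trials) assessed at 0.5 and 4 h; value is minimum dose active in half or more animals.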

Mus musculus [26] = test: Neurotoxicity in ip dosed albino CF1 mouse assessed as minimum motor impairment in half or more animals measured after 0.5 hrs by rotorod test; assay type: toxicity, organism-based; conditions: in vivo; summary of the method: as §3
Mus musculus [27] = test: Anticonvulsant activity in albino CF1 mouse assessed as protection against subcutaneous pentylenetetrazole-induced convulsion at 300 mg/kg, ip measured after 0.5 hrs; assay type: functional, organism-based; set-up: dose 300 mg/kg; summary of the method: as §3
Mus musculus [28] = test: Anticonvulsant activity in ip dosed albino CF1 mouse assessed as protection against maximal electroshock-induced seizures in half or more animals measured after 0.5 hr; assay type: functional; conditions: read-out: MED; summary of the method: as §3
Mus musculus [29] = test: Anticonvulsant activity in ip dosed albino CF1 mouse assessed as protection against maximal electroshock-induced seizures in half or more animals measured after 4 hrs; assay type: functional; conditions: read-out: MED; summary of the method: as §3
Mus musculus [30] = test: Toxicity in albino CF1 mouse assessed as diarrhea at 300 mg/kg, ip measured after 4 hrs by rotorod test; assay type: organism-based; set-up: dose 300 mg/kg, route intraperitoneal; conditions: in vivo
Mus musculus [31] = test: Neurotoxicity in albino CF1 mouse assessed as minimum motor impairment at 300 mg/kg, ip measured after 0.5 hr by rotorod test; assay type: toxicity, organism-based; set-up: dose 300 mg/kg, route intraperitoneal; conditions: in vivo; summary of the method: as §3
Mus musculus [32] = test: Anticonvulsant activity in albino CF1 mouse assessed as protection against subcutaneous pentylenetetrazole-induced convulsion at 300 mg/kg, ip measured after 4 hrs; assay type: functional, organism-based; set-up: dose 300 mg/kg; summary of the method: as §3
Mus musculus [33] = test: Anticonvulsant activity in albino CF1 mouse assessed as protection against maximal electroshock-induced seizures at 300 mg/kg, ip measured after 0.5 hr; assay type: functional, organism-based; set-up: dose 300 mg/kg; summary of the method: as §3

## O=C1CC(c2ccccc2Cl)C(=O)N1CN1CCC(Cc2ccccc2)CC1 (racemic)
[1]
  TD50: 275 mg/kg
Mus musculus [2]
  Ratio TD50/ED50: 3.26
Mus musculus [3]
  Time: 0.5 h
Mus musculus [4]
  ED50: 84.6 mg/kg
Mus musculus [5]
  Time: 0.5 h
Mus musculus [6]
  Activity: 0%
Mus musculus [7]
  Activity: 25%
Mus musculus [8]
  Activity: 0%
Mus musculus [9]
  Activity: 75%
Mus musculus [10]
  Activity: 0%
Rattus norvegicus [11]
  Time: 1 h
Rattus norvegicus [12]
  Time: 1 h
Rattus norvegicus [13]
  Time: 1 h
Rattus norvegicus [14]
  Ratio TD50/ED50: >4.68
Rattus norvegicus [15]
  Ratio TD50/ED50: >13.28
[16]
  TD50: > 500 mg/kg
Rattus norvegicus [17]
  ED50: 107 mg/kg
Rattus norvegicus [18]
  Activity: inactive
Rattus norvegicus [19]
  Activity: 25%
Rattus norvegicus [20]
  ED50: 37.6 mg/kg
Rattus norvegicus [21]
  Activity: 75%
Rattus norvegicus [22]
  Activity: 75%
Rattus norvegicus [23]
  Activity: 25%
Mus musculus [24]
  MED: 100 mg/kg
Mus musculus [25]
  Activity: Non-toxic
Mus musculus [26]
  MED: 300 mg/kg
Mus musculus [27]
  Activity: inactive
Mus musculus [28]
  minimal effective dose: 300 mg/kg
Mus musculus [29]
  minimal effective dose: 100 mg/kg

## O=C1CC(c2ccccc2Cl)C(=O)N1CN1CCN(c2ncccn2)CC1 (racemic)
Rattus norvegicus [18]
  Activity: inactive
Rattus norvegicus [19]
  Activity: inactive
Rattus norvegicus [21]
  Activity: inactive
Rattus norvegicus [22]
  Activity: inactive
Rattus norvegicus [23]
  Activity: inactive
Mus musculus [30]
  MED: 300 mg/kg
Mus musculus [31]
  Activity: Non-toxic
Mus musculus [32]
  Activity: inactive
Mus musculus [27]
  Activity: inactive
Mus musculus [29]
  minimal effective dose: 100 mg/kg
Mus musculus [33]
  Activity: inactive
